Drawing on ChEMBL document CHEMBL1122798, “Trypanocidal 1,3-arylene diketone bis(guanylhydrazone)s. Structure-activity relationships among substituted and heterocyclic analogues” (1984), this text covers Cures/total and ED50 for six compounds.

For orientation: ED50 means the dose at which the effect has come halfway, by size or by number of responders. A higher ED50 goes with weaker potency.

Holding throughout (format): functional
For assay [1], the system named is Mus musculus. Briefly: Compound was tested for Trypanocidal Activity in mice at 40 mg/kg; 0/5.
For assay [2], the system named is Mus musculus. Briefly: Compound was tested for Trypanocidal Activity in mice at 25 mg/kg; 0/5.
Assay [3] deals with Mus musculus. Briefly: Compound was tested for Trypanocidal Activity in mice at 15 mg/kg; 0/5.
Assay [4] concerns Mus musculus. The assay can be described thus: Compound was tested for Trypanocidal Activity in mice at 10 mg/kg; 0/5.
For assay [5], the system named is Mus musculus. Briefly: Compound was tested for Trypanocidal Activity in mice at 100 mg/kg; 0/5.
The subject of assay [6] is Mus musculus. The assay can be described thus: Compound was tested for Trypanocidal Activity in mice at 60 mg/kg; 2/5.
Assay [7] concerns Mus musculus. The assay can be described thus: Compound was tested for Trypanocidal Activity in mice at 40 mg/kg; 0/10.
The subject of assay [8] is Mus musculus. The assay can be described thus: Compound was tested for Trypanocidal Activity in mice at 40 mg/kg; 10/10.
Assay [9] relates to Mus musculus. The assay can be described thus: Compound was tested for Trypanocidal Activity in mice at 15 mg/kg; 9/10.
Assay [10] has as its system Mus musculus. The assay can be described thus: Compound was tested for Trypanocidal Activity in mice at 2.5 mg/kg; 3/20.
Assay [11] deals with Mus musculus. Briefly: Compound was tested for Trypanocidal Activity in mice at 60 mg/kg; 0/5.
For assay [12], the system named is Mus musculus. Briefly: Compound was tested for Trypanocidal Activity in mice at 25 mg/kg; 8/10.
The test system of assay [13] is Mus musculus. Briefly: Compound was tested for Trypanocidal Activity in mice at 1.5 mg/kg; 0/15.
For assay [14], the system named is Mus musculus. Briefly: Compound was tested for Trypanocidal Activity in mice at 4 mg/kg; 11/20.
The test system of assay [15] is Mus musculus. Briefly: Compound was tested for Trypanocidal Activity in mice at 10 mg/kg; 10/10.
For assay [16], the species on record is Mus musculus. The assay can be described thus: Effective dose against Trypanosoma brucei infection in mice. In outline: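 Female Swiss-Webster mice (20–25 g) were infected ip with 5×10^4 T. brucei EATRO 110 organisms in fresh mouse blood diluted with minimum essential medium. Groups of 5 or 10 received a single ip dose in normal saline (solution or milled suspension, 20 μL/g) 6 h post-infection. Deaths within 72 h were scored as toxic. Survivors aparasitemic at 28 days (tail-blood wet films, phase contrast) counted as cures. ED50 was computed by Bliss/Litchfield–Wilcoxon, excluding toxic dosages.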

In assay [17] the test system is Mus musculus. Briefly: Compound was tested for Trypanocidal Activity in mice at 6 mg/kg; 14/20.
In assay [18] the test system is Mus musculus. The assay can be described thus: Compound was tested for Trypanocidal Activity in mice at 15 mg/kg; 0/10.
The subject of assay [19] is Mus musculus. The assay can be described thus: Compound was tested for Trypanocidal Activity in mice at 150 mg/kg; 0/5.

For `C/C(=N\NC(=N)N)c1cccc(/C(C)=N/NC(=N)N)c1N.Cl`, the Cures/total in the assay on Mus musculus [1], with Mus musculus [2] and in the assay with Mus musculus [3] was 0 each time.
Take `Br.C/C(=N\NC1=NCCN1)c1cccc(/C(C)=N/NC2=NCCN2)c1`: the Cures/total with Mus musculus [1], in the assay on Mus musculus [4], in the assay on Mus musculus [2] and with Mus musculus [3] was 0 throughout.
With `C/C(=N\NC(=N)N)c1cc(I)cc(/C(C)=N/NC(=N)N)c1.Cl`, the Cures/total with Mus musculus [5] was 0; with Mus musculus [6], 2; in the assay with Mus musculus [7], 0.
As to `C/C(=N\NC(=N)N)c1cc(C)cc(/C(C)=N/NC(=N)N)c1.Cl`, the Cures/total in the assay on Mus musculus [8] is given as 10; with Mus musculus [5] it was 0; with Mus musculus [9], 9; with Mus musculus [10], 3; in the assay with Mus musculus [11], 0; in the assay with Mus musculus [12], 8. In addition, the Cures/total is recorded as 0 in the assay on Mus musculus [13], 11 in the assay on Mus musculus [14], 10 in the assay with Mus musculus [15] and 14 in the assay with Mus musculus [17]. This compound yielded a 50% effective dose (ED50) in the assay listed under Mus musculus [16] of 4.1 mg/kg.
Regarding `C/C(=N\NC(=N)N)c1cc(/C(C)=N/NC(=N)N)c(C)nc1C.CS(=O)(=O)O.Cl.Cl`, the Cures/total in the assay on Mus musculus [5], in the assay on Mus musculus [11], with Mus musculus [1], with Mus musculus [18] and in the assay on Mus musculus [19] was 0 throughout.
`C/C(=N\NC(=N)N)c1cccc(/C(C)=N/NC(=N)N)c1[N+](=O)[O-].Cl`: the Cures/total in the assay with Mus musculus [1], in the assay on Mus musculus [18] and in the assay with Mus musculus [2] was 0 throughout.
